The record followed here is ChEMBL document CHEMBL1155198, “Non-nucleoside inhibitors of HCV polymerase NS5B. Part 4: structure-based design, synthesis, and biological evaluation of benzo[d]isothiazole-1,1-dioxides” (Bioorg Med Chem Lett, 2009).

For data set [1], the system named is Hepatitis C virus. Briefly: Antiviral activity against HCV1b infected in human 2209-23 cells assessed as inhibition of virus RNA replication by Renilla luciferase reporter gene assay in presence of 5% fetal bovine serum. The data set is classed as functional, organism-based, Hepacivirus hominis. The settings on record: genotype 1b. In a few lines: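 Cell-based HCV subgenomic replicon (genotype 1b) assay run in medium containing 5% fetal bovine serum.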
In general terms: In a reporter assay the amount or activity of a reporter protein is the signal.

The subject of data set [2] is Hepatitis C virus. Briefly: Selectivity ratio, EC50 for HCV1b in presence of 40% human serum to EC50 for HCV1b in presence of 5% fetal bovine serum. The data set is classed as functional, Hepacivirus hominis, genotype 1b.
Data set [3] concerns Hepatitis C virus. Briefly: Antiviral activity against HCV1b infected in human 2209-23 cells assessed as inhibition of virus RNA replication by Renilla luciferase reporter gene assay in presence of 40% human serum. Type of data set: functional, organism-based, Hepacivirus hominis. The settings on record: genotype 1b. In a few lines:
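Serum-shift version of the HCV subgenomic replicon (GT-1b) cell assay, with 40% human serum added to assess the effect of protein binding.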

The next data set concerns the target Genome polyprotein (Hepatitis C virus genotype 1b (isolate Con1) (HCV), UniProt Q9WMX2). Kind of data set: Inhibition of […] con1 NS5B polymerase assessed as [3H]UTP incorporation into acid insoluble RNA product.
Data set [4] can be described thus: Clearance in rat at 2 mg/kg, iv and 5 mg/kg, po. Type of data set: ADME, organism-based. The settings on record: in vivo. Put shortly: (§1)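 Single-dose PK in rats or cynomolgus monkeys; intravenous dose 2 mg/Kg, oral dose 5 mg/Kg; parameters reported as means.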
Data set [5] can be described thus: Metabolic stability in rat liver microsomes. The settings on record: read-out: Stability. Type of data set: ADME, Microsome. (In general: Microsomes from liver hold many membrane-bound enzymes, among them those of drug oxidation.)
Data set [6] can be described thus: Half life in rat at 2 mg/kg, iv and 5 mg/kg, po. The data set is classed as ADME, organism-based. The settings on record: in vivo. In a few lines: as §1
The nature of data set [7]: Oral bioavailability in rat at 5 mg/kg. Type of data set: ADME, organism-based. The settings on record: in vivo. In a few lines: as §1
Data set [8] is described as follows: AUC in rat at 2 mg/kg, iv and 5 mg/kg, po. The data set is classed as ADME, organism-based. The settings on record: plasma. In a few lines:
as §1

The subject of data set [9] is Hepatitis C virus. Kind of data set: Ratio of EC50 for HCV GT-1a replicon over EC50 for HCV GT-1b replicon. A general note: Replicon systems follow genome replication, usually without infectious particles.
In another data set the test system is Caco-2. Kind of data set: Efflux ratio of permeability from basolateral to apical over apical to basolateral side in human Caco-2 cells after 21 days. The settings on record: caco-2, 504 h.
A short description of data set [10]: Half life in cynomolgus monkey at 2 mg/kg, iv and 5 mg/kg, po. The data set is classed as ADME, organism-based, Macaca fascicularis. The settings on record: in vivo. In a few lines:
as §1

A short description of data set [11]: AUC in cynomolgus monkey at 2 mg/kg, iv and 5 mg/kg, po. The data set is classed as ADME, organism-based, Macaca fascicularis. The settings on record: plasma. Put shortly: as §1
Data set [12] in a line: Metabolic stability in cynomolgus monkey liver microsomes. The data set is classed as ADME, Macaca fascicularis, Microsome. The settings on record: read-out: Stability.
Data set [13] is described as follows: Oral bioavailability in cynomolgus monkey at 5 mg/kg. The data set is classed as ADME, organism-based, Macaca fascicularis. The settings on record: in vivo. Put shortly: as §1
A short description of data set [14]: Clearance in cynomolgus monkey at 2 mg/kg, iv and 5 mg/kg, po. Type of data set: ADME, organism-based, Macaca fascicularis. The settings on record: in vivo. Put shortly:
as §1

In data set [15] the test system is Hepatitis C virus. Briefly: Antiviral activity against HCV1b infected in human 2209-23 cells assessed as inhibition of virus RNA replication by Renilla luciferase reporter gene assay. The settings on record: genotype 1b. The data set is classed as functional, organism-based, Hepacivirus hominis.

Sequence of Genome polyprotein (Q9WMX2 2420-3010 limits assumed): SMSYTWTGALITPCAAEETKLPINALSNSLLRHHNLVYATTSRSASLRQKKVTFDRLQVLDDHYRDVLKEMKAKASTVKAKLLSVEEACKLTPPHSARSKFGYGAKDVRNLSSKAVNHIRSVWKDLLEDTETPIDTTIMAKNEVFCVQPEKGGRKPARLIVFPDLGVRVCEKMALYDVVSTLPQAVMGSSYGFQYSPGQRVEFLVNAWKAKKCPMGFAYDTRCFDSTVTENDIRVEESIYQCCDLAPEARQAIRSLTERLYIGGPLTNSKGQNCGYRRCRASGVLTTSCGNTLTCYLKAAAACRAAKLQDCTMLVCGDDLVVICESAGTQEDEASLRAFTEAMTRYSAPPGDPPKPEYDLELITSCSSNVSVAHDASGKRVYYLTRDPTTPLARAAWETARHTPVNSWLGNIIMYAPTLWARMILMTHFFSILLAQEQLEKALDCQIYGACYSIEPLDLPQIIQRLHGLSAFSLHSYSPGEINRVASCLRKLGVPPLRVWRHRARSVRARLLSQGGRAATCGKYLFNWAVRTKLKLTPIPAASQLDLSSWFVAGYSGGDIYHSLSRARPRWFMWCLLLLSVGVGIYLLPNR

With `CC(C)(C)[C@H]1C(O)=C(C2=NS(=O)(=O)c3c(CN4CCCCS4(=O)=O)cccc32)C(=O)N1Cc1ccc(F)cc1`, the EC50 (usually the concentration needed to bring the measured effect to its halfway point) with Hepatitis C virus [1] came out at 202 nM; in the data set on Hepatitis C virus [3] it was 4660 nM. Besides, in the data set on Hepatitis C virus [2], the “Ratio IC50” value is recorded as 23.1. Further, the IC50 (commonly the point on the concentration scale where inhibition reaches its midpoint) at Genome polyprotein is 12 nM.
For `CC(C)(C)[C@H]1C(O)=C(C2=NS(=O)(=O)c3c(OCS(C)(=O)=O)cccc32)C(=O)N1Cc1ccc(F)cc1`, the results for the EC50 in the data set with Hepatitis C virus [1] and in the data set with Hepatitis C virus [3] were 235 nM and 4660 nM, respectively. In the data set with Hepatitis C virus [2], the “Ratio IC50” value was found to be 19.8. Further, the IC50 at Genome polyprotein was 9 nM.
The compound `Cc1cc(CN2C(=O)C(C3=NS(=O)(=O)c4c(CN(C)S(C)(=O)=O)cccc43)=C(O)[C@@H]2C(C)(C)C)ccc1F` displayed a clearance in [4] of 34.4 mL/min/kg. Also, the microsomal CLint in data set [5] was 939 µL/min/mg. Also, the concentration for a half-maximal effect (EC50) came to 129 nM in the data set with Hepatitis C virus [1] and 1070 nM with Hepatitis C virus [3]. In addition, in the data set on Hepatitis C virus [2], the “Ratio IC50” value was 8.27. In addition, in data set [6], the half-life (in general, the time in which the quantity being followed falls by half) was 3.37 h. Also, the bioavailability – broadly, the share of a dose that reaches the circulation, judged against a reference dose that is usually intravenous – in data set [7] is 24%. Also, the AUC (as a rule, the area under the concentration-time curve, a measure of exposure) in [8] turned out to be 582 ng·h/mL. In addition, the Ratio EC50 in the data set on Hepatitis C virus [9] stood at 2. The Ratio in the data set with Caco-2 worked out at 4.3. Besides, the IC50 on Genome polyprotein is 5 nM.
Regarding `CC(C)(C)[C@H]1C(O)=C(C2=NS(=O)(=O)c3c(CCS(C)(=O)=O)cccc32)C(=O)N1Cc1ccc(F)cc1`, the 50% effective concentration (EC50) with Hepatitis C virus [1] worked out at 282 nM; with Hepatitis C virus [3], 4800 nM. Also, the “Ratio IC50” value with Hepatitis C virus [2] is given as 17. Also, the IC50 at Genome polyprotein came to 4 nM.
With `CC(C)(C)[C@H]1C(O)=C(C2=NS(=O)(=O)c3c(CNS(C)(=O)=O)cccc32)C(=O)N1Cc1ccc(F)cc1`, the EC50 stood at 100 nM in the data set on Hepatitis C virus [1] and 3730 nM in the data set on Hepatitis C virus [3]. Further, in the data set with Hepatitis C virus [2], the “Ratio IC50” value turned out to be 37.3. In addition, the Ratio EC50 in the data set with Hepatitis C virus [9] is 2.
With `CN(Cc1cccc2c1S(=O)(=O)N=C2C1=C(O)[C@H](C(C)(C)C)N(Cc2ccc(F)c(Cl)c2)C1=O)S(C)(=O)=O`, the EC50 in the data set on Hepatitis C virus [1] amounted to 108 nM; with Hepatitis C virus [3] it was 3040 nM. Besides, the “Ratio IC50” value in the data set with Hepatitis C virus [2] is given as 28.1. Further, the IC50 on Genome polyprotein came out at 10 nM.
For `CN(Cc1cccc2c1S(=O)(=O)N=C2C1=C(O)[C@H](C(C)(C)C)N(Cc2ccc(F)cc2)C1=O)S(N)(=O)=O`, in that order: 272 nM, 1270 nM, 5.9 and 1 nM.
Compound `Cc1cc(CN2C(=O)C(C3=NS(=O)(=O)c4c(CNS(N)(=O)=O)cccc43)=C(O)[C@@H]2C(C)(C)C)ccc1F` returned a clearance in [4] of 48 mL/min/kg. Further, the microsomal CLint in data set [5] is 239 µL/min/mg. Moreover, the EC50 was determined as 76 nM with Hepatitis C virus [1] and 1170 nM in the data set with Hepatitis C virus [3]. Besides, the “Ratio IC50” value in the data set with Hepatitis C virus [2] was determined as 15.3. The same compound showed a half-life in data set [6] of 4.7 h. Also, the bioavailability in [7] stood at 8.2%. Also, in [8], the AUC was determined as 102 ng·h/mL. Further, the Ratio EC50 with Hepatitis C virus [9] is 2. For the same compound, the Ratio with Caco-2 was found to be 6.7. Also, the IC50 at Genome polyprotein came to 3 nM.
Take `Cc1cc(CN2C(=O)C(C3=NS(=O)(=O)c4c(CNS(C)(=O)=O)cccc43)=C(O)[C@@H]2C(C)(C)C)ccc1F`: the clearance in data set [4] was determined as 8.4 mL/min/kg; in data set [14], 10 mL/min/kg. In addition, the half-life was 1.75 h in data set [10] and 4.18 h in [6]. Also, the microsomal CLint was 431 µL/min/mg in [5] and 23 µL/min/mg in data set [12]. Further, the AUC was 1230 ng·h/mL in [11] and 2750 ng·h/mL in [8]. Moreover, the EC50 in the data set on Hepatitis C virus [1] came out at 82 nM; with Hepatitis C virus [3], 2570 nM. Moreover, in the data set with Hepatitis C virus [2], the “Ratio IC50” value was 31.3. For the same compound, the bioavailability in data set [7] stood at 17%; in data set [13], 11%. The Ratio EC50 in the data set on Hepatitis C virus [9] was 2. Besides, the Ratio in the data set on Caco-2 is 31. In addition, the IC50 at Genome polyprotein is 4 nM.
`CC(C)(C)[C@H]1C(O)=C(C2=NS(=O)(=O)c3c(NS(C)(=O)=O)cccc32)C(=O)N1Cc1ccc(F)cc1`: the concentration for a half-maximal effect (EC50) in the data set with Hepatitis C virus [15] worked out at 4920 nM. On Genome polyprotein, the IC50 amounted to 5 nM.
Regarding `CC(C)(C)[C@H]1C(O)=C(C2=NS(=O)(=O)c3c(OCS(N)(=O)=O)cccc32)C(=O)N1Cc1ccc(F)cc1`, the results for the EC50 in the data set with Hepatitis C virus [1] and in the data set on Hepatitis C virus [3] were 228 nM and 2900 nM, respectively. Besides, the “Ratio IC50” value with Hepatitis C virus [2] is recorded as 12.7. For the same compound, the IC50 at Genome polyprotein was determined as 6 nM.
Turning to `CC(C)(C)[C@H]1C(O)=C(C2=NS(=O)(=O)c3cc(CNS(C)(=O)=O)ccc32)C(=O)N1Cc1ccc(F)cc1`, the EC50 in the data set on Hepatitis C virus [15] came out at 3840 nM. Moreover, at Genome polyprotein, the IC50 was 43 nM.
Turning to `CC(C)(C)[C@H]1C(O)=C(C2=NS(=O)(=O)c3c(CNS(N)(=O)=O)cccc32)C(=O)N1Cc1ccc(F)cc1`, the EC50 in the data set with Hepatitis C virus [1] worked out at 105 nM; in the data set with Hepatitis C virus [3], 1300 nM. The “Ratio IC50” value in the data set with Hepatitis C virus [2] was found to be 12.4. The IC50 at Genome polyprotein stood at 3 nM.
